FGF22 binding = FGF22 (human) thermal shift binding; activity (Tm shift, normalised), % at 9.99 µM; Q9HCT0; recombinant FGF22 thermal shift, SYPRO orange fluorescence; percent of sucrose octasulfate shift, DMSO zero; hit rate 1.5% among 340,000;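 active means mean Tm shift, scaled 0 neutral to 100 positive control, at about 1.3% or above, every replicate too, limit read from the data; inconclusive means no clear call, values can overlap the other calls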
Target sequence (Q9HCT0 whole entry, looked up): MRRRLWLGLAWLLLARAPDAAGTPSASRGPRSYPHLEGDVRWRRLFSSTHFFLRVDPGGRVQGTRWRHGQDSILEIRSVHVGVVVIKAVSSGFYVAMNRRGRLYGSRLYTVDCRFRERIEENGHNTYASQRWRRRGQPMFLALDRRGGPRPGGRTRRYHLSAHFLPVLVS
Xi reactivation = X-chromosome reactivation activator. XiGFP mouse fibroblasts, % GFP-positive cells imaging, 3 d; cells co-treated with 5-aza-dC sensitizer; scaled so ellipticine positive control = 100%. activation, % at 7.58 µM. hit rate 0.055% among 360,000;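 active means mean normalized replicate activation at least 10% and every replicate at or above 10%; inconclusive means only one of the two criteria met; inactive means mean below 10% and not all replicates reach 10%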;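 further: 0% = median of on-plate neutral control wells and 100% = ellipticine 6 µM median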
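Schedule: 3 d treatment, 15 min room-temperature fixation; system: 68-5-11 XiGFP fibroblast line; buffer or medium: DMEM plus 5-aza-dC sensitizer; control set: ellipticine 6 µM positive control; compound: one concentration, pinned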
DENV2 CPE rescue = protects cells from dengue virus 2 cytopathic effect; DENV2-infected cells, cytopathic effect rescue, plate reader; CPE inhibition, % at 9.99 µM; hit rate 1.7% among 350,000; AID 651640; in the data active means CPE inhibition above about 20%, passing the limit was not always enough; inconclusive means no clear call, values can overlap the other calls; tested in BHK-21 cells;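 further: 0% = median of neutral control wells and 100% = median of positive control wells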
SIRT5 inh = inhibitors of human sirtuin-5 desuccinylase; hit rate 1.1% among 330,000; Q9NXA8; Purified SirT5, succinyl-peptide AMC, trypsin-coupled fluorescence; inhibition, % at 15 µM; in the data active means inhibition above about 15%; inconclusive means no clear call, values can overlap the other calls
Target sequence (Q9NXA8 whole entry, looked up): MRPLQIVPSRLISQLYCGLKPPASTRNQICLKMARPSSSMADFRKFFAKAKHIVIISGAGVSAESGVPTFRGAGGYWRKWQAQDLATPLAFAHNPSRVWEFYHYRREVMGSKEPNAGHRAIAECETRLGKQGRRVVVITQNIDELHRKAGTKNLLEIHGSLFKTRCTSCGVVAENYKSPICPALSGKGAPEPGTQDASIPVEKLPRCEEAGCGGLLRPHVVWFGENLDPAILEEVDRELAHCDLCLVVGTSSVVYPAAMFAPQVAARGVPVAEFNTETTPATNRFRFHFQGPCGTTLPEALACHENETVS
ARNT TACC3 PPI = disrupts binding between human ARNT and TACC3; Q9Y6A5; AlphaScreen His-ARNT PAS-B/GST-TACC3 binding, luminescence; TACC3 fragment carries E629A point mutation; inhibition, % at 9.99 µM; hit rate 0.66% among 390,000;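 active means mean inhibition of replicates at least 50% and at least half of replicates each reaching 50%; inconclusive means half or more replicates reach 50% but mean below 50%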;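 further: 0% = complete ARNT plus TACC3 wells and 100% = ARNT alone without TACC3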
FN deposit inh = fibronectin deposition inhibition; AID 743247; AH1F fibroblasts, Alexa488-fibronectin deposition fluorescence, overnight; inhibition, % at 12.6 µM; hit rate 0.086% among 350,000;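 active means mean inhibition across replicates of 30% or more, regardless of how many single replicates reach that level; inconclusive means mean under 30% yet at least half of replicates reach 30%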;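 further: positive control wells lacked labelled fibronectin entirely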
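Material: AH1F fibroblast monolayer depositing Alexa488-labelled fibronectin into matrix | Input: 10000 AH1F cells/well | Medium: DMEM plus 2% serum, read in PBS | Reagent: Alexa488-fibronectin, 24 nM final in well | Compound dosing: One dose per compound, pinned | Schedule: 1 h adhesion, overnight exposure | Measured by: Fluorescence at 485 nm excitation, 525 nm emission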
Numbers without * were called inactive; ? = inconclusive; nt = no result shown; + = active, no number. An excerpt weighted towards active compounds, which were near 3.8% of everything screened.

SMILES	FGF22 binding	Xi reactivation	DENV2 CPE rescue	SIRT5 inh	ARNT TACC3 PPI	FN deposit inh
CSc1ncc(C(=O)Nc2ccccc2F)c(-c2ccccc2)n1	0	0	2	1	2	0
COc1cc2[nH]c(=O)n(CCCC(=O)N3CC=C(c4ccccc4)CC3)c(=O)c2cc1OC	nt	nt	nt	nt	-2	11
Cc1noc(C)c1NC(=O)N(C)C[C@@H]1Oc2c(cccc2N(C)C)C(=O)N([C@H](C)CO)C[C@@H]1C	0	0	24*	-2	-3	-2
CC(=O)N(C)C[C@@H]1Oc2cc(-c3ccc(C#N)cc3)ccc2S(=O)(=O)N([C@H](C)CO)C[C@@H]1C	-1	-1	-4	-3	+	0
COc1ccc(NC(=O)N2[C@@H]3CNC[C@H]2C3c2ccc(-c3ccc(F)cc3)cc2)cc1 (some centres not stated)	nt	0	0	3	nt	6
C[C@H](CO)N1C[C@H](C)[C@@H](CN(C)Cc2cccc3c2OCCCO3)OCc2cnnn2CCCC1=O	0	0	0	-4	-3	-8
C[C@@H]1CN([C@H](C)CO)C(=O)c2cccc(NC(=O)Nc3ccccc3)c2O[C@@H]1CN(C)Cc1ccc(Cl)c(Cl)c1	0	0	76*	8	nt	-7
Cc1ccc(S(=O)(=O)N2C[C@H](O)COC[C@H]3O[C@H](CC(=O)N[C@@H]4CCN(Cc5ccccc5)C4)CC[C@@H]32)cc1	0	0	2	0	4	-2
COCC(=O)Nc1ccc2c(c1)C(=O)N(C)C[C@@H](OC)[C@@H](C)CN(C(=O)c1ccccc1F)[C@@H](C)CO2	0	1	4	0	-4	-27
CCCNC(=O)N[C@H]1C=C[C@H](CC(=O)N2CCN(C)CC2)O[C@H]1CO	0	0	-10	4	0	-9
CCC(N=c1cc(-c2ccc(OC)cc2)oc2ccc(C)cc12)C(=O)O (configuration not stated)	nt	0	nt	nt	2	-1
Cc1noc(C)c1NC(=O)N[C@@H]1CC[C@@H](CC(=O)NCc2ccc(Cl)c(Cl)c2)O[C@H]1CO	0	0	3	6	-11	-7
CCC(Sc1nc2ncnc(N)c2[nH]1)C(=O)O (configuration not stated)	0	0	5	17*	-2	-6
COc1ccc(S(=O)(=O)Nc2ccc3c(c2)C(=O)N([C@@H](C)CO)C[C@H](C)[C@H](CN(C)Cc2ccncc2)OCCCC[C@H](C)O3)cc1	1	0	106*	2	7	-9
Cc1ccc(NC(=S)NCC23C=CC(O2)C2C(=O)N(c4ccc(C)cc4)C(=O)C23)cc1 (configuration not stated)	0	0	49*	-8	1	-3
C[C@H](CO)N1C[C@H](C)[C@H](CN(C)Cc2ccc(Oc3ccccc3)cc2)Oc2ccc(NC(=O)CCCCCC(=O)Nc3ccccc3N)cc2CC1=O	0	1	7	30*	23	nt
CC(C)S(=O)(=O)c1ccc(C(=O)Nc2ccc(F)cc2F)cn1	43*	0	nt	-3	5	12
COc1cc(NC(=O)c2ccccc2)c(OC)cc1NC(C)=O	nt	nt	nt	nt	2	-29
C[C@@H]1CN([C@@H](C)CO)C(=O)c2cc(-c3cncnc3)cnc2O[C@H]1CN(C)C(=O)Cc1ccccn1	0	1	0	11	28	-3
O=c1cc2c(=O)oc3cc(O)c(O)oc3c2c(O)c1O	0	0	-3	8	13*	-2
CC(C)OC(=O)C[N+](C)(C)CCN1C(=O)C2C(c3ccccc3)C=CC(c3ccccc3)C2C1=O (configuration not stated)	0	0	3	26*	0	0
O[C@H]1C[C@H](c2ccc(Cl)cc2)N(Cc2cccs2)C[C@@H]1n1cc(-c2ccc(F)cc2)nn1	0	0	5	-4	nt	nt
CNC[C@@H]1OCCCC[C@H](C)Oc2ccc(NS(=O)(=O)c3c(C)noc3C)cc2C(=O)N([C@@H](C)CO)C[C@@H]1C	0	0	132*	nt	-8	nt
C[C@@H]1CN([C@@H](C)CO)C(=O)Cc2cc(NC(=O)Nc3ccccc3)ccc2O[C@H]1CN(C)S(=O)(=O)c1cccs1	-1	-1	25*	2	14	nt
COc1ccc(OC)c(NC(=O)c2nc(S(=O)(=O)Cc3ccccc3)ncc2Cl)c1	0	3	-5	0	-10	56*
SMILES	FGF22 binding	Xi reactivation	DENV2 CPE rescue	SIRT5 inh	ARNT TACC3 PPI	FN deposit inh
CC(=O)N(C)C[C@H]1Oc2ncc(C#CCC3CCCC3)cc2C(=O)N([C@H](C)CO)C[C@@H]1C	0	-1	10	0	-2	2
Cc1cc(/C([O-])=C(/C(=S)Nc2ccc(F)cc2)[n+]2ccccc2)c(C)n1-c1ccc(F)cc1	nt	nt	nt	nt	47*	nt
COc1cccc(-c2ccc(C#N)c(=O)[nH]2)c1	43*	0	nt	-6	nt	-11
CC(=O)c1ccc2c(c1)N(CCCN1CCC(CCO)CC1)c1ccccc1S2	0	0	0	4	1	13
CCNC(=O)CC1C(=O)N(c2ccc(F)cc2)C(=S)N1CCc1ccncc1 (configuration not stated)	0	1	-2	-2	-7	nt
NC(=O)CC(NC(=O)c1cccc(Br)c1)c1ccc(NC2CCN(Cc3ccccc3)CC2)c([N+](=O)[O-])c1 (configuration not stated)	0	1	70*	nt	-4	-6
COc1ccc(S(=O)(=O)N(C)C[C@@H]2OCCCC[C@@H](C)Oc3ccc(NC(=O)Nc4cccc5ccccc45)cc3C(=O)N([C@@H](C)CO)C[C@H]2C)cc1	1.3*	-1	6	3	nt	nt
C[C@H](O)C#Cc1cnc2c(c1)C(=O)N([C@@H](C)CO)C[C@@H](C)[C@H](CN(C)C(=O)c1ccccc1)O2	0	-1	-16	3	0	4
CNC[C@@H]1Oc2ccc(NC(=O)Cc3ccccc3)cc2CC(=O)N([C@@H](C)CO)C[C@H]1C	0	0	0	nt	nt	4
COC(=O)[C@@]1(CCS(=O)(=O)c2ccccc2)N=C(c2ccc(OCCCO)cc2)O[C@H]1c1ccccc1	0	nt	27*	5	4	nt
CS(=O)(=O)N1CCN(c2ccc(NC(=O)COc3ccccc3)cc2)CC1	0	0	2	nt	-4	0
CCCc1c(C)nc(N2CCN(c3ccc(F)cc3)CC2)[nH]c1=O	0	0	1	21*	-3	-1
